Test results as given in ChEMBL document CHEMBL1629563, “Pharmacokinetic and safety evaluation of BILR 355, a second-generation nonnucleoside reverse transcriptase inhibitor, in healthy volunteers” (Antimicrob Agents Chemother, 2008).

Tests used:
Homo sapiens [1] = experiment: Toxicity in healthy human assessed as occurrence of migraine at 1 mg, po administered as single dose relative to control; type: organism-based; details: in vivo
Homo sapiens [2] = experiment: Toxicity in healthy human assessed as occurrence of constipation at 5 mg, po administered as single dose relative to control; type: organism-based; details: in vivo
Homo sapiens [3] = experiment: Toxicity in healthy human assessed as occurrence of neurological eyelid disorder at 5 mg, po administered as single dose relative to control; type: organism-based; details: in vivo
Homo sapiens [4] = experiment: Toxicity in healthy human assessed as occurrence of neurological eyelid disorder at 25 mg, po administered as single dose relative to control; type: organism-based; details: in vivo
Homo sapiens [5] = experiment: Toxicity in healthy human assessed as occurrence of neurological eyelid disorder at 100 mg, po administered as single dose relative to control; type: organism-based; details: in vivo
Homo sapiens [6] = experiment: Toxicity in healthy human assessed as occurrence of frequent bowel movements at 50 mg, po administered as single dose relative to control; type: organism-based; details: in vivo
[7] = Half life in healthy human at 75 mg, po administered as single dose coadministered with 100 mg of ritonavir; type: ADME, organism-based; details: in vivo
[8] = Apparent oral clearance in healthy human at 5 mg, po administered as single dose coadministered with 100 mg of ritonavir; type: ADME, organism-based; details: in vivo
Outline: (§1)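 Healthy male volunteers, fasted. Ritonavir 100 mg given 10 h before and again together with single oral BILR 355 in PEG solution. EDTA plasma sampled predose to 144 h. LC-MS/MS assay after protein precipitation. Noncompartmental analysis, AUC by linear up/log down trapezoidal rule; Vss = CL/F·(MRTp.o. − 1/Ka).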

[9] = Apparent oral clearance in healthy human at 12.5 mg, po administered as single dose coadministered with 100 mg of ritonavir; type: ADME, organism-based; details: in vivo; outline: as §1
[10] = Apparent oral clearance in healthy human at 25 mg, po administered as single dose coadministered with 100 mg of ritonavir; type: ADME, organism-based; details: in vivo; outline: as §1
[11] = Mean residence time in high fat fed healthy human at 50 mg, po administered as single dose coadministered with 100 mg of ritonavir; type: ADME, organism-based; details: in vivo
[12] = Renal clearance in healthy human at 25 mg, po administered as single dose coadministered with 100 mg of ritonavir by high-pressure liquid chromatography-tandem mass spectrometry/mass spectrometry method; type: ADME, organism-based, Kidney; details: in vivo, read-out: CL_renal (converted)
Homo sapiens [13] = experiment: Toxicity in healthy human assessed as occurrence of aphthous stomatitis at 100 mg, po administered as single dose; type: organism-based; details: in vivo
Homo sapiens [14] = experiment: Toxicity in healthy human assessed as occurrence of diarrhea at 87.5 mg, po administered as single dose coadministered with 100 mg of ritonavir; type: organism-based; details: in vivo
Homo sapiens [15] = experiment: Toxicity in healthy human assessed as occurrence of fatigue at 5 mg, po administered as single dose coadministered with 100 mg of ritonavir; type: organism-based; details: in vivo
Homo sapiens [16] = experiment: Toxicity in healthy human assessed as occurrence of fatigue at 62.5 mg, po administered as single dose coadministered with 100 mg of ritonavir; type: organism-based; details: in vivo
Homo sapiens [17] = experiment: Toxicity in healthy human assessed as occurrence of maculopapular rash at 5 mg, po administered as single dose coadministered with 100 mg of ritonavir; type: organism-based; details: in vivo
[18] = AUC (0 to last) in healthy human at 50 mg, po administered as single dose; type: ADME, organism-based; set-up: dose 50 mg, route oral, time 0 - last; details: plasma
Outline: (§2)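 Healthy male volunteers, six active plus two placebo per dose group, single oral dose in PEG solution with 200 ml water after overnight fast; breakfast 60 to 90 min post-dose. EDTA plasma sampled predose to 144 h. Assayed by validated LC-MS/MS after protein precipitation. Noncompartmental analysis, AUC by linear up/log down trapezoidal rule; Vss = CL/F·(MRTp.o. − 1/Ka).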

[19] = Cmax in healthy human at 5 mg, po administered as single dose by high-pressure liquid chromatography-tandem mass spectrometry/mass spectrometry method; type: ADME, organism-based; set-up: dose 5 mg, route oral; details: in vivo
Outline: (§3)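 Single fasting oral dose of BILR 355 in PEG solution with 200 ml tap water, given to healthy males. Standard breakfast came 60-90 min after the dose. EDTA plasma was sampled predose to 144 h, stored below −18°C and assayed by LC-MS/MS after protein precipitation. Noncompartmental analysis gave Vz/F. Vss/F = CL/F·(MRTp.o. − 1/Ka), with Ka from compartmental modelling.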

[20] = Apparent oral clearance in healthy human at 12.5 mg, po administered as single dose; type: ADME, organism-based; details: in vivo; outline: as §2
Homo sapiens [21] = experiment: Apparent oral clearance in healthy human at 75 mg, po administered as single dose; type: ADME, organism-based; details: in vivo; outline: as §2
Homo sapiens [22] = experiment: Ratio of half life in human at 50 mg, po in presence of 100 mg of ritonavir to half life in human at 50 mg, po; type: ADME, organism-based; details: in vivo
Homo sapiens [23] = experiment: Toxicity in healthy human assessed as occurrence of abdominal pain at 25 mg, po administered as single dose relative to control; type: organism-based, Abdomen; details: in vivo
[24] = Apparent oral clearance in healthy human at 100 mg, po administered as single dose; type: ADME, organism-based; details: in vivo; outline: as §2
[25] = Apparent volume of distribution in terminal phase in healthy human at 75 mg, po administered as single dose; type: ADME, organism-based; details: in vivo, read-out: Vz/F; outline: as §3
[26] = AUC (0 to last) in healthy human at 75 mg, po administered as single dose coadministered with 100 mg of ritonavir; type: ADME, organism-based; set-up: dose 75 mg, route oral, time 0 - last; details: plasma; outline: as §1
[27] = Cmax in healthy human at 75 mg, po administered as single dose coadministered with 100 mg of ritonavir by high-pressure liquid chromatography-tandem mass spectrometry/mass spectrometry method; type: ADME, organism-based; set-up: dose 75 mg, route oral; details: in vivo
Outline: (§4)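 Healthy male volunteers, fasted overnight, got one oral dose of BILR 355 in PEG solution with 200 ml water. Ritonavir 100 mg was given 10 h before and again with the dose. Plasma was sampled (EDTA) from predose to 144 h and assayed by validated LC-MS/MS. Cmax and Vz/F came from noncompartmental analysis. Vss/F = CL/F·(MRTp.o. − 1/Ka), with Ka from compartmental modelling.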

[28] = Cmax in healthy human at 87.5 mg, po administered as single dose coadministered with 100 mg of ritonavir by high-pressure liquid chromatography-tandem mass spectrometry/mass spectrometry method; type: ADME, organism-based; set-up: dose 87.5 mg, route oral; details: in vivo; outline: as §4
[29] = Tmax in healthy human at 5 mg, po administered as single dose coadministered with 100 mg of ritonavir; type: ADME, organism-based; details: in vivo
[30] = Tmax in healthy human at 62.5 mg, po administered as single dose coadministered with 100 mg of ritonavir; type: ADME, organism-based; details: in vivo
[31] = Tmax in healthy human at 75 mg, po administered as single dose coadministered with 100 mg of ritonavir; type: ADME, organism-based; details: in vivo
[32] = Tmax in high fat fed healthy human at 50 mg, po administered as single dose coadministered with 100 mg of ritonavir; type: ADME, organism-based; details: in vivo
[33] = Half life in healthy human at 12.5 mg, po administered as single dose coadministered with 100 mg of ritonavir; type: ADME, organism-based; details: in vivo
Homo sapiens [34] = experiment: Toxicity in healthy human assessed as occurrence of fatigue at 25 mg, po administered as single dose relative to control; type: organism-based; details: in vivo
Homo sapiens [35] = experiment: Toxicity in healthy human assessed as occurrence of headache at 100 mg, po administered as single dose relative to control; type: organism-based; details: in vivo
Homo sapiens [36] = experiment: Toxicity in healthy human assessed as occurrence of nausea at 5 mg, po administered as single dose relative to control; type: organism-based; details: in vivo
Homo sapiens [37] = experiment: Toxicity in healthy human assessed as occurrence of nausea at 25 mg, po administered as single dose relative to control; type: organism-based; details: in vivo

half-life [7]: 11.9 h
CL/F [8]: 122 mL/min
CL/F [9]: 112 mL/min
CL/F [10]: 98 mL/min
MRT [11]: 18.7 h
CL renal [12]: 6.5 mL/min
AUC(0-t) [18]: 406 ng·h/mL
Cmax [19]: 4.36 ng/mL
CL/F [20]: 4100 mL/min
CL/F (Homo sapiens [21]): 272 L/h
Ratio (Homo sapiens [22]): 4.6
CL/F [24]: 1320 mL/min
Vd/F [25]: 832 L
AUC(0-t) [26]: 12100 ng·h/mL
Cmax [27]: 812 ng/mL
Cmax [28]: 838 ng/mL
Tmax [29]: 5.71 h
Tmax [30]: 0.7 h
Tmax [31]: 1.63 h
Tmax [32]: 6 h
half-life [33]: 15.9 h
Structure (SMILES): CCN1c2ncc(CCOc3cc[n+]([O-])c4ccccc34)cc2C(=O)N(C)c2cccnc21 [BILR 355]
Activity (Homo sapiens [1]): 0%
Activity (Homo sapiens [2]): 0%
Activity (Homo sapiens [3]): 0%
Activity (Homo sapiens [4]): 0%
Activity (Homo sapiens [5]): 0%
Activity (Homo sapiens [6]): 0%
Activity (Homo sapiens [13]): 0%
Activity (Homo sapiens [14]): 16.7%
Activity (Homo sapiens [15]): 0%
Activity (Homo sapiens [16]): 0%
Activity (Homo sapiens [17]): 0%
Activity (Homo sapiens [23]): 16.7%
Activity (Homo sapiens [34]): 0%
Activity (Homo sapiens [35]): 0%
Activity (Homo sapiens [36]): 0%
Activity (Homo sapiens [37]): 0%
